Experiments:
Format in all cases: functional
CAKI-1 = assay: Growth inhibition of human CAKI-1 cells assessed as cell growth at 0.1 uM incubated for 48 hrs by sulforhodamine B assay relative to control; details: read-out: Activity
In short: (§1)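 NCI Developmental Therapeutics Program NCI60 panel. Compounds that were active in the 10 µM one-dose screen went on to dose–response testing. Growth at each concentration is expressed relative to untreated control (100%). GI50 (concentration giving 50% of maximal inhibition of proliferation) and TGI (concentration giving total growth inhibition) were derived from the curves.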

Malme-3M = assay: Growth inhibition of human Malme-3M cells assessed as cell growth at 0.01 uM incubated for 48 hrs by sulforhodamine B assay relative to control; details: read-out: Activity
SK-MEL-5 = assay: Growth inhibition of human SK-MEL-5 cells assessed as cell growth at 1 uM incubated for 48 hrs by sulforhodamine B assay relative to control; details: read-out: Activity
T47D = assay: Growth inhibition of human T47D cells assessed as cell growth at 0.01 uM incubated for 48 hrs by sulforhodamine B assay relative to control; details: read-out: Activity
786-0 = assay: Growth inhibition of human 786-0 cells assessed as cell growth at 0.01 uM incubated for 48 hrs by sulforhodamine B assay relative to control; details: read-out: Activity; in short: as §1
TK-10 [1] = assay: Growth inhibition of human TK-10 cells assessed as cell growth at 0.01 uM incubated for 48 hrs by sulforhodamine B assay relative to control; details: read-out: Activity
SF-295 = assay: Growth inhibition of human SF-295 cells assessed as cell growth at 100 uM incubated for 48 hrs by sulforhodamine B assay relative to control; details: read-out: Activity
HCT-116 = assay: Growth inhibition of human HCT-116 cells assessed as cell growth at 0.1 uM incubated for 48 hrs by sulforhodamine B assay relative to control; details: read-out: Activity
CCRF-CEM [2] = assay: Growth inhibition of human CCRF-CEM cells assessed as cell growth at 100 uM incubated for 48 hrs by sulforhodamine B assay relative to control; details: read-out: Activity; in short: as §1
BT-549 = assay: Growth inhibition of human BT-549 cells assessed as cell growth at 0.01 uM incubated for 48 hrs by sulforhodamine B assay relative to control; details: read-out: Activity
COLO 205 = assay: Growth inhibition of human COLO 205 cells assessed as cell growth at 0.1 uM incubated for 48 hrs by sulforhodamine B assay relative to control; details: read-out: Activity; in short: as §1
KM12 = assay: Growth inhibition of human KM12 cells incubated for 48 hrs by sulforhodamine B assay
In short: (§2)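 NCI60 panel at the NCI Developmental Therapeutics Program. Only compounds active in the 10 µM screen went to dose-response testing. GI50, the concentration giving 50% of maximal inhibition of proliferation, and TGI, the concentration giving total growth inhibition, were derived from the dose-response curves.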

NCI/ADR-RES = assay: Growth inhibition of human NCI/ADR-RES cells assessed as cell growth at 0.01 uM incubated for 48 hrs by sulforhodamine B assay relative to control; details: read-out: Activity
HOP-92 [3] = assay: Growth inhibition of human HOP-92 cells assessed as cell growth at 0.1 uM incubated for 48 hrs by sulforhodamine B assay relative to control; details: read-out: Activity
SK-MEL-2 = assay: Growth inhibition of human SK-MEL-2 cells assessed as cell growth at 100 uM incubated for 48 hrs by sulforhodamine B assay relative to control; details: read-out: Activity
SW-620 [4] = assay: Growth inhibition of human SW-620 cells assessed as cell growth at 100 uM incubated for 48 hrs by sulforhodamine B assay relative to control; details: read-out: Activity
MOLT-4 [5] = assay: Growth inhibition of human MOLT-4 cells incubated for 48 hrs by sulforhodamine B assay; details: for CC50: read-out: LC50 (the source's name); in short: as §2
MDA-MB-231 = assay: Growth inhibition of human MDA-MB-231 cells incubated for 48 hrs by sulforhodamine B assay; details: for CC50: read-out: LC50 (the source's name); in short: as §2
HOP-62 = assay: Growth inhibition of human HOP-62 cells assessed as cell growth at 0.01 uM incubated for 48 hrs by sulforhodamine B assay relative to control; details: read-out: Activity
SK-OV-3 [6] = assay: Growth inhibition of human SK-OV-3 cells assessed as cell growth at 0.1 uM incubated for 48 hrs by sulforhodamine B assay relative to control; details: read-out: Activity
CCRF-CEM [7] = assay: Growth inhibition of human CCRF-CEM cells assessed as cell growth at 0.01 uM incubated for 48 hrs by sulforhodamine B assay relative to control; details: read-out: Activity; in short: as §1
SK-OV-3 [8] = assay: Growth inhibition of human SK-OV-3 cells assessed as cell growth at 1 uM incubated for 48 hrs by sulforhodamine B assay relative to control; details: read-out: Activity
MOLT-4 [9] = assay: Growth inhibition of human MOLT-4 cells assessed as cell growth at 0.1 uM incubated for 48 hrs by sulforhodamine B assay relative to control; details: read-out: Activity
NCI-H460 = assay: Growth inhibition of human NCI-H460 cells incubated for 48 hrs by sulforhodamine B assay; in short: as §2
SW-620 [10] = assay: Growth inhibition of human SW-620 cells assessed as cell growth at 0.1 uM incubated for 48 hrs by sulforhodamine B assay relative to control; details: read-out: Activity
U-251 = assay: Growth inhibition of human U-251 cells assessed as cell growth at 100 uM incubated for 48 hrs by sulforhodamine B assay relative to control; details: read-out: Activity
NCI-H322M = assay: Growth inhibition of human NCI-H322M cells assessed as cell growth at 100 uM incubated for 48 hrs by sulforhodamine B assay relative to control; details: read-out: Activity
TK-10 [11] = assay: Growth inhibition of human TK-10 cells assessed as cell growth at 100 uM incubated for 48 hrs by sulforhodamine B assay relative to control; details: read-out: Activity
SNB-19 = assay: Growth inhibition of human SNB-19 cells assessed as cell growth at 100 uM incubated for 48 hrs by sulforhodamine B assay relative to control; details: read-out: Activity
SK-MEL-28 = assay: Growth inhibition of human SK-MEL-28 cells assessed as cell growth at 0.01 uM incubated for 48 hrs by sulforhodamine B assay relative to control; details: read-out: Activity
MDA-MB-435 = assay: Growth inhibition of human MDA-MB-435 cells incubated for 48 hrs by sulforhodamine B assay; in short: as §2
HOP-92 [12] = assay: Growth inhibition of human HOP-92 cells assessed as cell growth at 0.01 uM incubated for 48 hrs by sulforhodamine B assay relative to control; details: read-out: Activity
DU-145 = assay: Growth inhibition of human DU-145 cells assessed as cell growth at 1 uM incubated for 48 hrs by sulforhodamine B assay relative to control; details: read-out: Activity; in short: as §1
UACC-257 = assay: Growth inhibition of human UACC-257 cells incubated for 48 hrs by sulforhodamine B assay
In short: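 NCI DTP 60-line human tumour panel. Dose-response curves were run only for ligands active in the initial 10 µM screen. GI50 (concentration giving 50% of maximal inhibition of proliferation) and TGI (concentration giving total growth inhibition) were derived from these curves.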

PC-3 = assay: Growth inhibition of human PC-3 cells assessed as cell growth at 100 uM incubated for 48 hrs by sulforhodamine B assay relative to control; details: read-out: Activity

Cc1ccc(NC(=O)c2sc3nc4c(cc3c2N)C(=O)CCC4)cc1C
growth at 0.1 µM (CAKI-1): 91%
growth at 0.01 µM (Malme-3M): 96%
growth at 1 µM (SK-MEL-5): 21%
growth at 0.01 µM (T47D): 98%
growth at 0.01 µM (786-0): 98%
growth at 0.01 µM (TK-10 [1]): 96%
growth at 100 µM (SF-295): 12%
growth at 0.1 µM (HCT-116): 90%
growth at 100 µM (CCRF-CEM [2]): 10%
growth at 0.01 µM (BT-549): 107%
growth at 0.1 µM (COLO 205): 98%
GI50 (KM12): 0.479 µM
LC50 (KM12): > 100 µM
TGI (KM12): > 100 µM
growth at 0.01 µM (NCI/ADR-RES): 100%
growth at 0.1 µM (HOP-92 [3]): 72%
growth at 100 µM (SK-MEL-2): 18%
growth at 100 µM (SW-620 [4]): 18%
GI50 (MOLT-4 [5]): 6.41 µM
TGI (MOLT-4 [5]): 76.2 µM
CC50 (MOLT-4 [5]): > 100 µM
GI50 (MDA-MB-231): 1.51 µM
TGI (MDA-MB-231): > 100 µM
CC50 (MDA-MB-231): > 100 µM
growth at 0.01 µM (HOP-62): 89%
growth at 0.1 µM (SK-OV-3 [6]): 107%
growth at 0.01 µM (CCRF-CEM [7]): 94%
growth at 1 µM (SK-OV-3 [8]): 29%
growth at 0.1 µM (MOLT-4 [9]): 106%
GI50 (NCI-H460): 0.374 µM
LC50 (NCI-H460): > 100 µM
TGI (NCI-H460): ≥ 100 µM
growth at 0.1 µM (SW-620 [10]): 95%
growth at 100 µM (U-251): -9%
growth at 100 µM (NCI-H322M): 37%
growth at 100 µM (TK-10 [11]): 47%
growth at 100 µM (SNB-19): 29%
growth at 0.01 µM (SK-MEL-28): 99%
GI50 (MDA-MB-435): 0.121 µM
TGI (MDA-MB-435): 0.322 µM
growth at 0.01 µM (HOP-92 [12]): 87%
growth at 1 µM (DU-145): 35%
LC50 (concentration killing 50% of cells) (UACC-257): > 100 µM
TGI (UACC-257): > 100 µM

CCc1cccc(C)c1NC(=O)c1sc2nc3c(cc2c1N)C(=O)CCC3
growth at 0.1 µM (CAKI-1): 91%
growth at 0.01 µM (Malme-3M): 96%
growth at 1 µM (SK-MEL-5): 6%
growth at 0.01 µM (T47D): 97%
growth at 0.01 µM (786-0): 86%
growth at 100 µM (SF-295): 1%
growth at 0.1 µM (HCT-116): 96%
growth at 100 µM (CCRF-CEM [2]): -11%
growth at 0.1 µM (COLO 205): 102%
GI50 (KM12): 0.413 µM
LC50 (KM12): > 100 µM
TGI (KM12): > 100 µM
growth at 0.01 µM (NCI/ADR-RES): 100%
growth at 0.1 µM (HOP-92 [3]): 70%
growth at 100 µM (SW-620 [4]): 14%
GI50 (MOLT-4 [5]): 2.42 µM
TGI (MOLT-4 [5]): ≥ 100 µM
CC50 (MOLT-4 [5]): > 100 µM
GI50 (MDA-MB-231): 1.04 µM
TGI (MDA-MB-231): > 100 µM
CC50 (MDA-MB-231): > 100 µM
growth at 0.01 µM (HOP-62): 94%
growth at 0.01 µM (CCRF-CEM [7]): 97%
growth at 0.1 µM (MOLT-4 [9]): 102%
GI50 (NCI-H460): 0.355 µM
LC50 (NCI-H460): > 100 µM
TGI (NCI-H460): 12.6 µM
growth at 0.1 µM (SW-620 [10]): 91%
growth at 100 µM (U-251): 4%
growth at 100 µM (NCI-H322M): 21%
growth at 100 µM (SNB-19): 34%
growth at 100 µM (PC-3): 18%
growth at 0.01 µM (SK-MEL-28): 90%
GI50 (MDA-MB-435): 0.148 µM
CC50 (MDA-MB-435; read-out: LC50 (the source's name)): > 100 µM
growth at 0.01 µM (HOP-92 [12]): 82%
growth at 1 µM (DU-145): 21%
GI50 (UACC-257): 0.185 µM
LC50 (concentration killing 50% of cells) (UACC-257): > 100 µM
TGI (UACC-257): 62.3 µM

— ChEMBL document CHEMBL4715736, “Identification of anticancer agents based on the thieno[2,3-b]pyridine and 1H-pyrazole molecular scaffolds” (2016)
